In assay [1] the target is T1, Transient receptor potential cation channel subfamily V member 2 (Rattus norvegicus, UniProt Q9WUD2).
T1 sequence (Q9WUD2 whole entry): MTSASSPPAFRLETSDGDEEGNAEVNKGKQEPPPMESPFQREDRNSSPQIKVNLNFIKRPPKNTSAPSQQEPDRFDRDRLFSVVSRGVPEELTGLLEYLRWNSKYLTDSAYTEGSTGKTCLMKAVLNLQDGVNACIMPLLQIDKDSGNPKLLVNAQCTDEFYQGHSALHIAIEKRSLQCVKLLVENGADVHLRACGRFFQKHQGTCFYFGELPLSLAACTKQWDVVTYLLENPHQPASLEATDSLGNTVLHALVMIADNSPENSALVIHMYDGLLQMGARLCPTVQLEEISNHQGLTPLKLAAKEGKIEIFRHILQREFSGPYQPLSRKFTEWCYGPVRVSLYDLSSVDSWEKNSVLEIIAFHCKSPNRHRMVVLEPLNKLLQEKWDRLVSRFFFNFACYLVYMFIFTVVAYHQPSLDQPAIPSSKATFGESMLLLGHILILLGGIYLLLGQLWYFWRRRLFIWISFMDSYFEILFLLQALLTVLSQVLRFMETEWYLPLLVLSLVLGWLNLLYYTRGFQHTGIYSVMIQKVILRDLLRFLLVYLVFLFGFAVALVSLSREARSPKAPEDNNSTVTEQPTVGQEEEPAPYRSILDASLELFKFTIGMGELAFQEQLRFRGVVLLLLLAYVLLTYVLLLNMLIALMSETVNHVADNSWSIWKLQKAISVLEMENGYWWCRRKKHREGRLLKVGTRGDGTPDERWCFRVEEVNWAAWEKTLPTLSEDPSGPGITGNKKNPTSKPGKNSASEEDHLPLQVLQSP
Description: Antagonist activity at recombinant rat TRPV2 expressed in HEK293 cells assessed as inhibition of CBD-induced Ca2+ levels preincubated for 5 mins followed by agonist addition by Fuo-4-AM based spectrofluorimetry. In kind it is cell-based. Summed up: (§1)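 HEK-293 cells heterologously expressing rat TRPV2, fluorometric intracellular Ca2+ assay. Cells are preincubated 5 min with varying test concentrations, then challenged with LPC (3 µM) or CBD (2 µM). Inhibition of the agonist-evoked [Ca2+]i rise gives IC50 (µM).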

For assay [2], the target named is T1, Transient receptor potential cation channel subfamily V member 2. The experiment in a line: Antagonist activity at recombinant rat TRPV2 expressed in HEK293 cells assessed as inhibition of LPC-induced Ca2+ levels preincubated for 5 mins followed by agonist addition by Fuo-4-AM based spectrofluorimetry. The format is cell-based. Summed up: as §1
The target in assay [3] is T2, Transient receptor potential cation channel subfamily V member 2 (Rattus norvegicus) (UniProt Q9WUD2).
T2 sequence (whole entry): T1 sequence (Q9WUD2 whole entry)
Description: Non-competitive antagonist activity at recombinant rat TRPV2 expressed in HEK293 cells assessed as inhibition of CBD-induced Ca2+ levels preincubated for 5 mins followed by agonist addition by Fuo-4-AM dependent spectrofluorimetry based Schild analysis. In kind it is cell-based. A digest of the protocol:
(§2)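 Schild analysis in rat TRPV2-HEK-293 cells by fluorometric Ca2+ assay. Full LPC or CBD concentration–response curves are run at increasing antagonist concentrations. Each agonist concentration is expressed as percent of its effect at 2x10-4 M without antagonist.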

The target of assay [4] is T2, Transient receptor potential cation channel subfamily V member 2 (Rattus norvegicus). Description: Non-competitive antagonist activity at recombinant rat TRPV2 expressed in HEK293 cells assessed as inhibition of LPC-induced Ca2+ levels preincubated for 5 mins followed by agonist addition by Fuo-4-AM dependent spectrofluorimetry based Schild analysis. The format is cell-based. A digest of the protocol:
as §2

Assay [5] addresses Transient receptor potential cation channel subfamily V member 1 (Homo sapiens, UniProt Q8NER1). The experiment in a line: Agonist activity at recombinant human TRPV1 expressed in HEK293 cells assessed as induction of Ca2+ levels by Fuo-4-AM based spectrofluorimetry.

Activity calls are given as the source filed them. The calls are words filed in the database; no cut-off is given here.

Chain of Transient receptor potential cation channel subfamily V member 1 (Q8NER1 whole entry): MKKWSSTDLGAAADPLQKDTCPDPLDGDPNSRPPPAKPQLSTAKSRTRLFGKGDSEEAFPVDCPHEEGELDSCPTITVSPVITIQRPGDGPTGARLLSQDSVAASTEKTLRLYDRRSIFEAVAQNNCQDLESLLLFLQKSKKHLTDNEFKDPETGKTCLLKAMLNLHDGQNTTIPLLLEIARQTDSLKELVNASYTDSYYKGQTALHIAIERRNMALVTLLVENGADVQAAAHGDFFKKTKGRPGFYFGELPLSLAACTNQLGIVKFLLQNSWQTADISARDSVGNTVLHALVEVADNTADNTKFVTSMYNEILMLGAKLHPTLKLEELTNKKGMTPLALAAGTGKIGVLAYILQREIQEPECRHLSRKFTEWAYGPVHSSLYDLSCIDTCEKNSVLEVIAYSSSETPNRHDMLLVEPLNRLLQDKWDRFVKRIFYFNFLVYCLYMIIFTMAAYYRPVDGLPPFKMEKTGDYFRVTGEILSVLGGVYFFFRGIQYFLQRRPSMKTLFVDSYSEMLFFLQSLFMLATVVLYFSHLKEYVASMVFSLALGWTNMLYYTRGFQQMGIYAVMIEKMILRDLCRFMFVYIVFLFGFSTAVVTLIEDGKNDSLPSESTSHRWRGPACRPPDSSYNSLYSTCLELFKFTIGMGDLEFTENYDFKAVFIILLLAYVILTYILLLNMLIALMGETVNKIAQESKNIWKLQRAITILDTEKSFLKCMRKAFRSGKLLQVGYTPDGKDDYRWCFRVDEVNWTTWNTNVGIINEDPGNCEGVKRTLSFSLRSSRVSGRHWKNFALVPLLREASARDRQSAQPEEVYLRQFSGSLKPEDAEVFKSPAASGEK

A word on the IC50: it is the concentration at which inhibition is half-maximal. Turning to `CCCCCCCC/C=C\CCCCCCCC(=O)N/N=C/c1ccc(O)c(OC)c1`, the IC50 worked out at 3 µM in assay [1] and 0.12 µM in assay [2]. Consider `CCCCCCCC/C=C\CCCCCCCC(N)=O` [OLEAMIDE], for which the IC50 in assay [1] and in assay [2] was 2.1 µM throughout. Turning to `CCCCCC[C@@H](O)C/C=C\CCCCCCCCSCCC(=O)NCc1ccc(O)c(OC)c1`, the IC50 in assay [2] is above 10 µM. Take `CCCCCCCCCCCCCCCC(=O)O` [PALMITIC ACID]: the IC50 in assay [1] and in assay [2] was above 10 µM throughout. Regarding `CC/C=C\C/C=C\C/C=C\C/C=C\C/C=C\CCCC(=O)NCCO`, the IC50 in assay [1] is 2.3 µM; in assay [2] it was above 10 µM. For `CCCCCC[C@@H](O)C/C=C/CCCCCCCC(=O)NCc1ccc(O)c(OC)c1` the same measures were 7.5 µM and above 10 µM.

With `CC/C=C\C/C=C\C/C=C\C/C=C\C/C=C\C/C=C\CCC(=O)NCCO`, the IC50 in assay [1] is 1.63 µM; in assay [2] it was above 10 µM. Take `CCCCCCC(=O)C/C=C/CCCCCCCC(=O)NCc1ccc(O)c(OC)c1`: the IC50 is 4.4 µM in assay [1] and above 10 µM in assay [2].

On to `CCCCCCCC/C=C\CCCCCCCC(=O)O` [OLEIC ACID], for which the IC50 in assay [1] and in assay [2] was above 10 µM each time. Regarding `CCCCCCCC/C=C\CCCCCCCCSCCC(=O)NCc1ccc(O)c(OC)c1`, the IC50 in assay [2] turned out to be 2.5 µM.

On to `CCCCCCCCCCCCCCCCCC(=O)NCc1ccc(O)c(OC)c1`, for which the IC50 in assay [1] and in assay [2] was above 10 µM each time. As for `CCCCCCCCCCCCCCCCCCCC(N)=O`, the IC50 in assay [1] and in assay [2] was above 10 µM throughout. Take `CCCCCCCC/C=C\CCCCCCCCCCCC(N)=O`: the IC50 in assay [1] was found to be 7.1 µM; in assay [2] it was 0.67 µM.

`CCCCCCCC/C=C\CCCCCCCCCCCC(=O)NCc1ccc(O)c(OC)c1`: the figures for the IC50 in assay [1] and in assay [2] were 1.5 µM and 0.49 µM, respectively. For the compound `CCCCCC[C@@H](O)C/C=C\CCCCCCCC[Se]CCC(=O)NCc1ccc(O)c(OC)c1`, the results for the IC50 in assay [1] and in assay [2] were 1.4 µM and above 10 µM, respectively. The inhibition result in assay [3] was “Active”. For the compound `CCCCCCCCCCCCCCCCOC(=O)CSCCC(=O)NCc1ccc(O)c(OC)c1`, the IC50 in assay [2] was above 10 µM. For `CCCCC/C=C\C/C=C\CCCCCCCCSCCC(=O)NCc1ccc(O)c(OC)c1`, the IC50 was 2.8 µM in assay [1] and 1.4 µM in assay [2].

As to `CCCCCCCCCCCCCCCCSCCC(=O)NCc1ccc(O)c(OC)c1`, the IC50 in assay [2] was found to be 3.8 µM. Turning to `CCCCCCCC/C=C\CCCCCCCC(=O)NCc1ccc(O)c(OC)c1` [OLVANIL], the IC50 was found to be 1.7 µM in assay [1] and 0.16 µM in assay [2]. The inhibition entry in assay [3] and in assay [4] was “Active” throughout. Take `CCCCCCCCCCCCCCCC(=O)N/N=C/c1ccc(O)c(OC)c1`: the IC50 in assay [1] is 6 µM; in assay [2] it was 0.28 µM. For `CCCCC/C=C\C/C=C\CCCCCCCC(=O)NCc1ccc(O)c(OC)c1` the same measures were 2.1 µM and 2.6 µM. For `CCCCC/C=C\C/C=C\C/C=C\C/C=C\CCCC(=O)NCCO` [ANANDAMIDE] the same measures were 0.96 µM and 8.6 µM. For `CCCCC/C=C\C/C=C\CCCCCCCC(=O)NCCO` [LINOLEOYLETHANOLAMIDE] the same measures were 0.65 µM and 1.4 µM. For the compound `CCCCCCCCCCCCCCCCCCCC(=O)O` [ARACHIDIC ACID], the IC50 in assay [1] and in assay [2] was above 10 µM each time. With `CCCCCCCC/C=C\CCCCCCCCCCCC(=O)NCCO`, the IC50 in assay [1] was above 10 µM; in assay [2], 0.74 µM. Also, the inhibition result in assay [4] is “Active”. Take `CCCCC/C=C\C/C=C\CCCCCCCCCCCC(=O)NCc1ccc(O)c(OC)c1`: the IC50 amounted to 1.8 µM in assay [1] and 0.82 µM in assay [2]. Turning to `CCCCC/C=C\C/C=C\C/C=C\C/C=C\CCCC(=O)O` [ARACHIDONIC ACID], the IC50 in assay [1] and in assay [2] was above 10 µM each time. For `CCCCCCCCCCCCCCCCCCCC(=O)NCc1ccc(O)c(OC)c1`, the IC50 in assay [1] is above 10 µM; in assay [2] it was 3.1 µM. As to `CCCCCCCCCCCCCCCCOC(=O)CSC[C@H](N)C(=O)NCc1ccc(O)c(OC)c1`, in assay [2], the IC50 is 1.4 µM.

In the case of `CCCCCC[C@H](C/C=C\CCCCCCCC[Se]CCC(=O)NCc1ccc(O)c(OC)c1)OC(=O)Cc1ccccc1`, the IC50 in assay [1] was 2.3 µM; in assay [2] it was above 10 µM. On to `CCCCCCCCCCCCCCCCCC(=O)NCCO` [N-(2-HYDROXYETHYL)STEARAMIDE], for which the IC50 in assay [1] and in assay [2] was above 10 µM each time.

As for `CCCCC/C=C\C/C=C\CCCCCCCC[Se]CCC(=O)NCc1ccc(O)c(OC)c1`, the IC50 in assay [1] worked out at 2.3 µM; in assay [2] it was 1.4 µM. For `CCCCCCC(=O)CC(O)CCCCCCCCC(=O)NCc1ccc(O)c(OC)c1` (configuration not stated) the same measures were above 10 µM and above 10 µM. The like results for `CCCCCCCCCCCCCCCC(=O)NCc1ccc(O)c(OC)c1` were, in that order, above 10 µM and above 10 µM. For `CCCCCCCC/C=C\CCCCCCCC(=O)NCCO` [OLEOYLETHANOLAMIDE] the same measures were 5.4 µM and 1.8 µM. Turning to `CCCCCCCC/C=C\CCCCCCCCSC[C@H](N)C(=O)NCc1ccc(O)c(OC)c1`, in assay [2], the IC50 came to 1.9 µM.

For the compound `CCCCCCCCCCCCCCCC[Se]C[C@H](N)C(=O)NCc1ccc(O)c(OC)c1`, in assay [2], the IC50 stood at 1.2 µM. Consider `CCCCCCCCCCCCCCCC(=O)NCCO` [PALMIDROL], for which the IC50 in assay [1] and in assay [2] was above 10 µM throughout.

For `CCCCCC/C=C\CCCCCCCC(=O)NCCO`, the figures for the IC50 in assay [1] and in assay [2] were 1.7 µM and 3.5 µM, respectively. The EC50 is the concentration at which the effect is half-maximal. On to `NCCOB(c1ccccc1)c1ccccc1`, for which, in assay [5], the 50% effective concentration (EC50) is 129 µM. As to `CCCCCCCC/C=C\CCCCCCCC[Se]CCC(=O)NCc1ccc(O)c(OC)c1`, the IC50 came out at 3.2 µM in assay [1] and 1.8 µM in assay [2]. Take `CCCCCCCC/C=C\CCCCCCCC[Se]C[C@H](N)C(=O)NCc1ccc(O)c(OC)c1`: the IC50 in assay [1] is 0.98 µM; in assay [2], 1.7 µM. Also, the inhibition entry in assay [3] and in assay [4] was “Active” each time.

Consider `CCCCCCCC/C=C\CCCCCCCCCCCC(=O)O` [ERUCIC ACID], for which the IC50 in assay [1] and in assay [2] was above 10 µM throughout. Regarding `CCCCCCCCCCCCCCCC(N)=O` [PALMITAMIDE], the IC50 in assay [1] and in assay [2] was above 10 µM throughout. As to `CCCCCCCCCCCCCCCCSC[C@H](N)C(=O)NCc1ccc(O)c(OC)c1`, in assay [2], the IC50 worked out at 1.4 µM.

Consider `CCCCC/C=C\C/C=C\CCCCCCCC(N)=O`, for which the IC50 in assay [1] was 1.2 µM; in assay [2] it was 2.2 µM.

With `CCCCCCCCCCCCCCCCCC(N)=O` [OCTADECANOIC ACID AMIDE], the IC50 in assay [1] and in assay [2] was above 10 µM in each case. As to `CCCCCCCCCCCCCCCC[Se]CCC(=O)NCc1ccc(O)c(OC)c1`, the IC50 in assay [2] was found to be 4.3 µM.

On to `CCCCC/C=C\C/C=C\CCCCCCCCCCCC(=O)O`, for which the 50% inhibitory concentration (IC50) in assay [1] and in assay [2] was above 10 µM in each case.

As for `CCCCCCCCCCCCCCCCCCCC(=O)NCCO`, the IC50 in assay [1] and in assay [2] was above 10 µM throughout. For `CCCCCC[C@H](C/C=C\CCCCCCCCSCCC(=O)NCc1ccc(O)c(OC)c1)OC(=O)Cc1ccccc1`, the IC50 in assay [2] was above 10 µM.

Source of the values: ChEMBL document CHEMBL4229558, “Elongation of the Hydrophobic Chain as a Molecular Switch: Discovery of Capsaicin Derivatives and Endogenous Lipids as Potent Transient Receptor Potential Vanilloid Channel 2 Antagonists” (J Med Chem, 2018).
